This is a sample that favours compounds with a hit; in the whole collection about 5.4% have one here.
EphB4 ephrin blk: EphB4-ephrin-B2 interaction antagonism. P54760. EphB4 LBD / TNYL-RAW-Alexa532 peptide, fluorescence polarization. hit rate 0.15% among 97,000. inhibition, % at 7 µM;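 active means inhibition above the screen-wide mean inhibition plus 3 SD, cut at about 15% in these data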
Cav3 T inh: blocks human Cav3.2 T-type calcium channel; Cav3.2-expressing cells, Fluo-4 calcium fluorescence FDSS; stronger effect = lower value; hit rate 4% among 100,000; B-score at 10 µM; AID 449739;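 active means single-dose well whose peak fluorescence ratio is a statistical outlier from its plate by either plate-standardised score or position-corrected B-score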
HIV Rev-RRE inh: disrupts HIV-1 Rev binding to RRE RNA. P05866. Rev peptide-RRE RNA binding, FRET. inhibition, % at 8 µM. hit rate 0.79% among 97,000;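 active means inhibition above the screen-wide mean plus 3 SD, cut at about 35% in these data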
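assay system = Cy5-tagged RRE RNA duplex with fluorescein-tagged Rev peptide | incubation = 5 + 15 min at 25 °C | also added = labelled Rev peptide | measure = % inhibition of FRET ratio versus controls | benchmarks = DMSO wells as 0% and neomycin B wells as 100% inhibition | measured by = FRET fluorescence readout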
hDAT+cocaine: modulates human dopamine transporter uptake under cocaine; Q01959; hit rate 1.3% among 110,000; B-score at 10 µM; LLC-PK1 hDAT cells, [14C]-dopamine uptake with cocaine IC80; actives deviate in either direction;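 active means Z score or B-score, a plate-position-corrected score, falls beyond the plate's 99.7% confidence bounds, in either direction; inactive means both scores lie inside the 99.7% bounds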
Target sequence (Q01959 whole entry, looked up): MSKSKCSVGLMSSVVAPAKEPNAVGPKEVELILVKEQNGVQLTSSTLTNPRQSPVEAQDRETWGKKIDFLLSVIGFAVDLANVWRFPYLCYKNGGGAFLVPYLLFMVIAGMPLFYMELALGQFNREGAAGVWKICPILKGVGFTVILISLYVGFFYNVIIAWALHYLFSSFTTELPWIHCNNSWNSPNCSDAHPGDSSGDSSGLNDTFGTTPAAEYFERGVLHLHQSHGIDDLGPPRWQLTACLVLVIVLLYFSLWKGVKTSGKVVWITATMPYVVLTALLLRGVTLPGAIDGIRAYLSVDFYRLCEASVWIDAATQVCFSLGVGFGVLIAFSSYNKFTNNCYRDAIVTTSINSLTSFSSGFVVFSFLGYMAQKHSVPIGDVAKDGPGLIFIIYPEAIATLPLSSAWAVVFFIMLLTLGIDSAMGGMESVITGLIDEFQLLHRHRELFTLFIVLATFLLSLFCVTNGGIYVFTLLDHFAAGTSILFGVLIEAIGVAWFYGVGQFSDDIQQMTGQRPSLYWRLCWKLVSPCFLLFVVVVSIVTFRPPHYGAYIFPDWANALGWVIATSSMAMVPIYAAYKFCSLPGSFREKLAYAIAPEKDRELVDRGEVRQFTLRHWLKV
Hits are given with their value; - = inactive; . = no result given; ! = a repeat was not active; [ ] = dose if it differs, or a comment.

SMILES	EphB4 ephrin blk	Cav3 T inh	HIV Rev-RRE inh	hDAT+cocaine
O=C(Nc1ccc(Cl)cc1)[C@@H]1[C@@H]2C(=O)N(c3ccc(Cl)cc3Cl)C(=O)[C@@H]2[C@H]2C=CC=NN21	-	-4.7	-	-
O=C(Nc1ccccc1)C1(c2ccccc2)CC1(Cl)Cl (stereo unspecified)	.	-7.54	.	-
O=C(NCc1ccco1)C1CCN(c2nc3ccccc3n2Cc2ccccc2F)CC1	-	-7.1	-	-
COC(=O)c1[nH]c2ccc(C)cc2c1NC(=O)CN1CCN(C(=O)c2ccccc2)CC1	-	-	-	2.66
COc1ccc(NC(=O)N2CCC(n3nnc4cc(C)ccc43)CC2)cc1	-	-	-	-
Nc1[nH]n2c(=O)c3c(nc2c1N=Nc1ccccc1)CCCC3	-	-9.6	-	-
Cc1cc(S(=O)(=O)N(Cc2ccccn2)Cc2ccco2)ccc1-n1cnnn1	.	-	.	2.6
CCOc1ccc2cc(/C=C/C(=O)c3ccco3)c(Cl)nc2c1	-	.	52.7	.
CCOC(=O)c1sc(C)c2c1NC(C)(c1ccccc1)NC2=O (stereo unspecified)	-	-	-	-
O=C(O)CC(CCc1ccccc1)OC1OC(CO)C(O)C(O)C1O (stereo unspecified)	.	-	.	-
CCOC(=O)c1c2n(c3c(NCc4ccccc4)ncnc13)CCCC2	-	-	-	2.3
COc1ccc(NS(=O)(=O)c2c(C)cc(C)cc2C)cc1	-	-6.1	-	-
CCN1CCN(Cc2ccc(NC(=O)c3ccc(C)c(NC(=O)c4csc(-c5ccncc5)n4)c3)cc2C(F)(F)F)CC1	.	-	.	1.8
Cc1ccc(Cn2nnc3c(=O)[nH]c(C4CCCN(C(=O)Nc5ccc(F)cc5F)C4)nc32)cc1 (stereo unspecified)	-	-	-	3.23
COc1ccc2cc(CCNC(=O)c3c(-c4ccccc4Cl)noc3C)c(=O)[nH]c2c1	.	.	.	-
CC(C)(C)C(=O)Nc1nc(C2CCCN2S(=O)(=O)c2ccc(Cl)cc2)cs1 (stereo unspecified)	-	-4	-	-
COCc1cc(C)nc(N2CCN(Cc3ccccc3)CC2)c1C#N	-	-	-	-
CCn1c2ccccc2c2nnc(SCC(=O)N3CC(C)OC(C)C3)nc21 (stereo unspecified)	-	-	-	-8.82
CCn1c(SC(C)C)nnc1-c1cc(-c2ccccc2)sc1N	-	-3.66	-	-
CCN1C(=O)C(CC(=O)Nc2ccc(Br)cc2)N(CCCc2ccccc2)C1=S (stereo unspecified)	-	-4.5	-	-
COc1cc(CNC2CCCC2)cc(Cl)c1OCc1ccccc1F	-	-	-	-
CSc1cc(-c2ccc(Cl)cc2)c(C(=O)NC(C)C)s1	-	.	-	-
Cc1ccc(/C(O)=C2\C(=O)C(=O)N(c3cc(C)on3)C2c2cccc(Cl)c2)cc1 (stereo unspecified)	-	-3.1	-	-
O=C(Nc1nc2c(s1)CCCC2)C1COc2ccccc2O1 (stereo unspecified)	-	-4.88	-	-
Nc1nnc(SCc2cccc(C(F)(F)F)c2)s1	-	-	-	-2.69
SMILES	EphB4 ephrin blk	Cav3 T inh	HIV Rev-RRE inh	hDAT+cocaine
COC(=O)CCn1nnc(-c2cccs2)n1	-	.	-	-
CCOC(=O)C1=C(CSc2nc(CC)c(C)cc2C#N)OC(N)=C(C#N)C1c1ccc(OC)cc1 (stereo unspecified)	-	-8.4	-	-
Cc1cc(N2C(=O)C(=O)/C(=C(/O)c3ccc(F)cc3)C2c2cccc(Br)c2)no1 (stereo unspecified)	-	-	-	-
COc1cc(C(=O)n2nc(C)cc2C)ccc1O	-	-	-	-
COc1cccc(-c2nnc3n2N=C(C(C)(C)C)CS3)c1	-	-	-	-
Cc1ccccc1-n1c(SC(C)C(=O)N2CCN(C)CC2)nc2ccccc2c1=O (stereo unspecified)	-	.	-	.
Cc1oc(-c2ccccc2F)nc1CN1CCC(C(=O)NCc2ccco2)CC1	-	-	-	-
O=C(CN1C(=O)C2(OCCO2)c2ccccc21)c1ccc(Br)cc1	-	-5.5	-	-
COc1ccc(-n2c(Cc3cccn3C)nnc2SCC(=O)Nc2nccs2)cc1	.	-5.96	.	-
Cc1ccc(OCC(=O)Nc2ccc([N+](=O)[O-])cn2)cc1C	-	-	-	-
Cc1nn(Cc2ccc(Cl)cc2)c(C)c1NC(=O)c1c(-c2ccccc2)noc1C	-	-	-	-
Cc1cc(C)nc(N(C#N)Cc2ccccc2)n1	-	-	-	-
COc1cc(OC)cc(C(=O)N(Cc2nc(-c3cccc(C)c3)no2)C(C)C)c1	-	-6.7	-	-
O=C(NCc1cccs1)c1nc2c(nnn2Cc2ccccc2Cl)c(=O)[nH]1	-	-4.49	-	-
CC1CCCN(C(=O)Nc2cccc(NC(=O)N3CCCC(C)C3C)c2)C1C (stereo unspecified)	-	-5.8	-	-
Cc1ccc2c(CC(=O)NCc3ccc4c(c3)OCO4)coc2c1	-	-4.6	-	-
N#CC1=C(N)S[C@@H](C(=O)c2ccc(F)cc2)[C@@H]1c1cccs1	-	-4.7	-	-
Clc1cccc(/C=N/Nc2ncnc3ccccc23)c1	85[fluorescence artefact?]	-	-	-
O=C(c1ccccc1[N+](=O)[O-])N1CCC(Cc2ccccc2)CC1	-	-	-	-
O=C(CCn1c(=O)[nH]c2ccsc2c1=O)N(CCc1ccccc1)Cc1ccccc1	-	-4.4	-	-
Cn1cccc1Cc1nnc(SCC(=O)N2CCCc3ccccc32)n1-c1ccc(F)cc1	.	-7.9	.	-
CC(NC(=O)c1cc2c(=O)n(C)c3ccccc3c2n1C)c1ccc2c(c1)OCCO2 (stereo unspecified)	-	-	-	-
CCC(C)Sc1nnc(CSc2nc3nc(C)cc(C)n3n2)o1 (stereo unspecified)	-	-	-	-
Brc1cccc(-c2nnc(SCc3ccon3)n2-c2ccccc2)c1	-	-4.59	-	-
O=C1S/C(=C/c2ccc(N3CCOCC3)o2)C(=O)N1Cc1c(F)cccc1Cl	-	-	126[fluorescence artefact?]	-
SMILES	EphB4 ephrin blk	Cav3 T inh	HIV Rev-RRE inh	hDAT+cocaine
CCCC(=O)NC(Nc1cc(C(F)(F)F)ccc1Cl)C(Cl)(Cl)Cl (stereo unspecified)	-	-	-	-
CCc1cccc(NC2c3ccccc3C(=O)N2c2ccc(C)cn2)c1 (stereo unspecified)	-	-4.43	-	-
CCC(=O)Nc1c(-c2ccc(OC)cc2)c(=O)c2ccccc2n1C	-	-	-	-9.1
O=C(Nc1cnc2ccccc2c1)C1COc2ccccc2O1 (stereo unspecified)	-	-12	-	-
C=CCN1C(c2ccc(OCC)cc2)=CS/C1=C(\C#N)c1nnc2n1CCCCC2	.	-	.	3.79!
CCOC(=O)c1c(NC(=O)C(F)(OC)C(F)(F)F)sc(C(=O)N2CCCCC2)c1C (stereo unspecified)	-	.	-	.
OC(COc1c(Cl)cc(Cl)cc1Cl)CN1CCCCC1 (stereo unspecified)	-	-2.9	-	-
O=c1c2ccccc2c(-c2ccccc2)nn1-c1cc(Cl)ccc1[N+](=O)[O-]	-	-6.92	-	-
CSc1nc2ccc(NS(=O)(=O)c3ccc4c(c3)OCCO4)cc2s1	.	-4.5	.	-
COc1ccc(OC(=O)c2cc(S(=O)(=O)N3CCCC3)ccc2Cl)cc1	-	-	-	-2.3
